This is a sample that favours compounds with a hit; in the whole collection about 9.4% have one here.
Mdm2-MdmX inh = human Mdm2/MdmX binding inhibition. O15151+Q00987. SaOS-2 split-luciferase Mdm2/MdmX complementation, luminescence. inhibition, % at 8 µM. 330,000 tested, 3% active. AID 485346;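 active = inhibition of at least 50% at 8 µM in the primary screen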
Target sequence (O15151 whole entry, looked up): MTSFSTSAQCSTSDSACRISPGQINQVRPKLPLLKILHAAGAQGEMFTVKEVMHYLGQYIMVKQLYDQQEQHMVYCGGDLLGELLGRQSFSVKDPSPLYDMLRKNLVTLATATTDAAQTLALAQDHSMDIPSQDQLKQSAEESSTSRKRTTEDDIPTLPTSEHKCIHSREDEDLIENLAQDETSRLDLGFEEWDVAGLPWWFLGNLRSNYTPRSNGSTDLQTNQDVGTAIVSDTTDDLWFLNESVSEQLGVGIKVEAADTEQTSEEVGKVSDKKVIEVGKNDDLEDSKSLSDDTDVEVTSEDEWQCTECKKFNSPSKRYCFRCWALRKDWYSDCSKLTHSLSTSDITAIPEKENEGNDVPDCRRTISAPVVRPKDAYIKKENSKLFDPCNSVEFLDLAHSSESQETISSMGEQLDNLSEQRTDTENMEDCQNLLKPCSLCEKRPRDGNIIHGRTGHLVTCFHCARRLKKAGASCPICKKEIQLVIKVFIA
Target sequence (Q00987 whole entry, looked up): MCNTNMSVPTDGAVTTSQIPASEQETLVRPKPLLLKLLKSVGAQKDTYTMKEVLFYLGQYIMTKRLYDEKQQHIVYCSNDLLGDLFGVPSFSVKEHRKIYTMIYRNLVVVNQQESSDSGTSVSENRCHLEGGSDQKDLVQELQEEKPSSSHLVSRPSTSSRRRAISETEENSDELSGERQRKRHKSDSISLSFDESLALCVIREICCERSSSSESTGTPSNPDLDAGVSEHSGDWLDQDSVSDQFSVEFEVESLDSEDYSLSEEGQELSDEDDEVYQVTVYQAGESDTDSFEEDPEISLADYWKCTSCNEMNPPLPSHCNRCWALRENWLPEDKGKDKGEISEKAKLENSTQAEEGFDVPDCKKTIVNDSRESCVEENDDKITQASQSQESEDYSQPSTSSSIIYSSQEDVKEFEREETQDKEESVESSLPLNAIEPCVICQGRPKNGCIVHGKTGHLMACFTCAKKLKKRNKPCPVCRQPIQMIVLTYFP
Beta apoptosis = beta cell apoptosis inhibition; INS-1E cytokine-induced death, ATP luminescence, 48 h; percent of positive-control rescue, neutral wells zero; protection from apoptosis, % (no concentration beside the values); 300,000 tested, 0.8% active; AID 435005;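 active = Every replicate reaches about 75%, or at least half do and their mean reaches it too, limit read from the data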;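 note: higher means more ATP so stronger rescue from cytokine killing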
Lmaj promast = Leishmania major promastigote growth inhibition | Leishmania major promastigotes, resazurin fluorescence viability | inhibition, % at 10 µM | 200,000 tested, 9% active | AID 1063; in the data active = inhibition above about 50%;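 note: promastigotes grown with compound for 44 hours at 28 °C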
T cruzi repl = blocks replication of Trypanosoma cruzi; 300,000 tested, 1.4% active; inhibition, % (concentration not given with the values); T. cruzi beta-gal in NIH3T3, luminescence, 90 h; AID 1885;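 active = mean inhibition across valid replicates above about 55%, limit read from the data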;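 note: signal also drops with host cell toxicity which is not excluded here; higher percent means less beta-gal luminescence so fewer parasites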
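Incubation – ≥90 h infection period, 3 h prior cell attachment · System – NIH/3T3 fibroblasts plus reporter T. cruzi · Doses – compound pinned at 50 nL/well, DMSO · Read-out basis – percent inhibition of parasite-derived β-gal signal · Signal – luminescent β-galactosidase signal after 60 min lysis · Also added – 5000 T. cruzi trypomastigotes/well · Medium – Low-serum DMEM with 2% FBS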
SKKanGAS inh = blocks kanamycin growth of S. pyogenes SKKanGAS strain | BacTiter-Glo, 6 h | inhibition, % at 7.5 µM | 300,000 tested, 1.3% active;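 active = mean replicate score, as percent of positive control median, at least 50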;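 note: strain carries kanamycin resistance gene driven by streptokinase promoter and grows in 40 µg/ml kanamycin; loss of luminescence reflects streptokinase promoter inhibition or plain growth inhibition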
CSC inhib = cancer stem cell inhibition. inhibition, % at 7.5 µM. 300,000 tested, 1.1% active. cancer stem cell-like cells viability, luminescence. AID 2717; in the data active = inhibition above about 75%; tested in HMLE shEcad cells
Hits are given with their value; i = inactive; ? = inconclusive; nt = no result shown.

SMILES	Mdm2-MdmX inh	Beta apoptosis	Lmaj promast	T cruzi repl	SKKanGAS inh	CSC inhib
COc1ccc(C(=O)OCC(=O)N2CCCCCC2)cc1S(=O)(=O)N1CCOCC1	i	i	nt	nt	nt	nt
COc1cccc(-n2nnnc2SCC(=O)Nc2ccccc2OC)c1	i	i	nt	i	i	i
COc1ccc(NS(=O)(=O)c2ccc(O)c(NC(=O)c3cc4c(C)nn(-c5ccc(F)cc5)c4s3)c2)cc1	i	i	i	i	108.6	113.9
Cc1ccc(CCN2CC(C(=O)NCCCN(C)Cc3ccccc3)CC2=O)cc1 (stereo unspecified)	i	i	i	63	i	i
Cc1ccc2c(c1)C1CC(C)(O2)N(c2cccc(C(=O)N3CCN(c4ccccn4)CC3)c2)C(=O)N1 (stereo unspecified)	i	i	nt	i	i	i
Cc1nc(SC(C(N)=O)c2ccccc2)c(C#N)c(C)c1C (stereo unspecified)	i	i	nt	i	i	i
NC(=O)c1ccccc1OC1CCC1	i	i	nt	i	i	i
CCOC(=O)C1=C(c2ccccc2)NC(=S)NC1c1ccc(Cl)c([N+](=O)[O-])c1 (stereo unspecified)	i	i	57.8	i	i	i
Cc1nc2c(C(=O)NCc3ccc4c(c3)OCO4)cnn2c(C)c1Cc1ccc(F)cc1Cl	i	i	i	i	?	i
O=C(NN1C(=O)C2C3c4ccccc4C(c4ccccc43)C2C1=O)c1ccc(Cl)cc1 (stereo unspecified)	i	i	72.0	i	i	i
CCc1nn(C(C)C(=O)NCCN2CCN(c3cccc(C)c3C)CC2)c(=O)c2cc3occc3n12 (stereo unspecified)	i	i	84.5	i	i	i
CC(Sc1nc(N2CCOCC2)nc(N2CCOCC2)n1)C(=O)Nc1ccccc1 (stereo unspecified)	i	i	i	i	i	i
Cc1ccc(C(=O)Nc2nnc(-c3ccco3)o2)cc1	i	i	i	i	i	i
COc1cc(CNC2CCCC2)cc(Cl)c1OCc1ccc(F)cc1	i	i	101	i	i	i
COc1ccccc1C(=O)Nc1cccc2nc(C)ccc12	i	i	nt	i	i	i
CC(=O)Nc1nc(Cn2nnc(-c3ccc4c(c3)OCO4)n2)nc(N(C)C)n1	i	i	i	i	i	i
COc1ccc(CCNC(=O)CN(c2ccc(OC)c(OC)c2)S(=O)(=O)c2ccc(C)cc2)cc1	i	i	nt	i	i	nt
CN1CCN(c2nc(-c3ccccn3)nc3ccccc23)CC1	i	i	100	i	i	i
Cc1ccc(C)c(NC(=O)CN(C)C(=O)COc2cccc3c2OC(C)(C)C3)c1	i	i	nt	i	i	i
Cc1nnc(SCc2c(Cl)cccc2[N+](=O)[O-])s1	i	i	80	i	i	i
c1ccc(COc2ccc(OCCN3CCCC3)cc2)cc1	i	i	100	55	i	i
Cc1cnn(-c2nc(-c3ccccc3)cc(-c3ccccc3)n2)c1	i	nt	i	i	76	nt
CN(C)S(=O)(=O)c1ccc(C(=O)NCC(=O)N/N=C/c2ccccc2)cc1	i	i	i	i	i	i
C=CCc1ccccc1OCCNCCCOC	i	i	83	i	i	i
O=C(Nc1cccc(NC(=O)c2ccc(-c3ccc(Br)cc3)o2)c1)c1ccco1	i	i	i	57.9	i	i
SMILES	Mdm2-MdmX inh	Beta apoptosis	Lmaj promast	T cruzi repl	SKKanGAS inh	CSC inhib
COc1ccc(C2=NN(C(=O)c3ccccc3)C(c3ccc(OC)c(OC)c3)C2)c(OC(C)=O)c1 (stereo unspecified)	i	i	nt	i	i	i
Cc1ccc(OCC(=O)O/N=C(\N)Cc2cccs2)cc1C	i	i	i	i	i	i
O=c1c2ccccc2oc2ccc(-c3ccc4cc[nH]c4c3)cc12	i	i	nt	nt	nt	89.5
Cc1ccc(NC(=O)CN(C)C(=O)Cc2ccc(Cl)cc2Cl)cc1	i	i	nt	i	i	i
CCCOc1c(Br)cc(C2C3=C(CCCC3=O)N(C)C3=C2C(=O)CCC3)cc1OC	i	i	97	i	i	i
COc1ccc(CCn2c(N)c(C(=O)NCc3ccco3)c3nc4ccccc4nc32)cc1	i	i	i	i	i	i
CC1=C(C(=O)Nc2ccccc2)C(c2ccco2)C(C#N)=C(SCc2ccccc2)N1 (stereo unspecified)	i	i	i	i	i	?
Cc1cc(=O)oc2c3c(cc(OCC(=O)NC4CC4)c12)OC(C)(C)CC3	i	i	nt	i	88	i
Cc1onc(-c2c(F)cccc2Cl)c1C(=O)N1CCc2ccccc2C1	i	i	99.7	i	i	i
CCOc1ccc(/C=N/NC(=S)NC2CC3C=CC2C3)cc1 (stereo unspecified)	i	i	nt	i	64	i
O=C(c1[nH]ncc1-c1ccccc1)C1CO1 (stereo unspecified)	i	i	nt	i	i	i
CC(C)(C)N/N=C1\CC(c2ccccc2)Oc2ccccc21 (stereo unspecified)	i	i	i	i	73	nt
CC1CN(C(=O)COC(=O)/C=C/c2cccc([N+](=O)[O-])c2)CC(C)O1 (stereo unspecified)	i	i	nt	nt	nt	i
COC(=O)C(=C/C(C)=C/c1cccnc1)C(=O)OC	i	i	71	i	i	i
O=C(N/N=C/c1ccccn1)c1ccc(Cl)c(Cl)c1	i	i	nt	i	52.8	i
O=C(/C=C/c1ccc(Cl)cc1)N1CCN(c2ncccn2)CC1	nt	nt	i	nt	nt	nt
O=C(/C=C/c1ccc(N2CCCCC2)c([N+](=O)[O-])c1)c1ccc(O)cc1	i	i	99.9	i	i	109.8
CC(=O)N1c2ccc(F)c(F)c2C[C@H]1C	i	i	nt	nt	nt	i
COc1ccc(N(C(=O)c2ccn[nH]2)C(C(=O)NC(C)(C)C)c2ccc(F)cc2)cc1 (stereo unspecified)	i	i	81	i	i	i
O=C(c1ccc(Cn2c(=S)[nH]c3ccc(N4CCOCC4)cc3c2=O)cc1)N1CCN(c2ccc(F)cc2)CC1	i	i	96	85	i	i
CN1CCN(c2nc(-c3cccnc3)nc3ccccc23)CC1	i	i	i	i	i	i
CCCCOC(=O)Nc1ccc(S(=O)(=O)Nc2nc(C)cc(C)n2)cc1	i	i	i	i	i	nt
CSC(=O)NC(=O)NC(=O)c1ccc([N+](=O)[O-])cc1	i	i	nt	i	i	i
Cc1cccc(NC(=O)c2nc[nH]c2C(=O)N(C)Cc2ccccc2)c1	i	i	nt	nt	nt	i
O=C(CCNC(=O)c1ccccc1)Nc1cccnc1	i	i	i	i	i	i
SMILES	Mdm2-MdmX inh	Beta apoptosis	Lmaj promast	T cruzi repl	SKKanGAS inh	CSC inhib
Cc1ccc(C)c(N2CCN(C(=O)c3ccc(Cn4c(=S)[nH]c5ccc(N6CCOCC6)cc5c4=O)cc3)CC2)c1	i	i	99	75	i	i
S=c1[nH]nc(-c2cc(-c3ccccc3)n[nH]2)n1/N=C/c1ccc(Cl)cc1	i	i	nt	i	56.1	i
Cc1cc(C(=O)OCC(=O)N2CC(=O)Nc3ccccc32)c(C)n1-c1ccc(F)cc1	i	i	i	i	i	i
CN(CC(=O)NCc1ccc(F)cc1)S(=O)(=O)c1ccc(Br)s1	i	i	nt	i	i	i
Cc1cc(C)c(C)c(S(=O)(=O)N2CCN(c3ccc(O)cc3)CC2)c1C	i	i	55	i	i	85
Cc1ccc(CNc2ccc3c(c2)OCO3)cc1	nt	i	100.3	81.9	i	i
